In the library only some 1.8% were active in any assay of this set; here they are far more common.
M5 ag: agonists of human muscarinic M5 receptor (CHRM5). P08912. CHO-K1 hM5 cells, Fluo-8 calcium fluorescence; 0% DMSO wells, 100% maximal acetylcholine response. activation, % at 3 µM. hit rate 0.19% among 360,000. AID 624037;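 active = activation above the run's mean over test compounds plus 3 SD, cut at about 23% in these data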;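 note: signal is peak over basal fluorescence ratio across the kinetic read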
Target sequence (P08912 whole entry, looked up): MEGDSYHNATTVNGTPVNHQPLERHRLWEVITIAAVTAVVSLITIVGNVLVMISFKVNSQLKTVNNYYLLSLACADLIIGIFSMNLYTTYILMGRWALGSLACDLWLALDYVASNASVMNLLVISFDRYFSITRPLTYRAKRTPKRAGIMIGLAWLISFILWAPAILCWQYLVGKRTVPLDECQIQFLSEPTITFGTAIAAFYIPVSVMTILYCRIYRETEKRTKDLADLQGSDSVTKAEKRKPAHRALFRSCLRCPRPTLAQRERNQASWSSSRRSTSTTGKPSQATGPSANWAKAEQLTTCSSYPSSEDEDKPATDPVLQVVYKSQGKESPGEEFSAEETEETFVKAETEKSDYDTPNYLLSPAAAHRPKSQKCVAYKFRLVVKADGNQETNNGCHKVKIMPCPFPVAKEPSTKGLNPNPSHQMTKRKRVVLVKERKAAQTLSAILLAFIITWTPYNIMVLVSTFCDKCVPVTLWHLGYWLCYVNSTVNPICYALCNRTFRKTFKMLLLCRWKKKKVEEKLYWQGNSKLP
CHRM5 antagonist: antagonists of human muscarinic M5 receptor (CHRM5). CHO-hM5 cells, Fluo-8 calcium fluorescence, ACh EC80. inhibition, % at 3 µM. hit rate 0.59% among 360,000. AID 624040;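 active = inhibition above a per-plate cutoff, the mean of that plate's test compounds plus 3 SD, cut at about 27% in these data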;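 note: 0% = acetylcholine EC80 with DMSO and 100% = DMSO without agonist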
M4 PAM: positive allosteric modulators of human muscarinic M4 receptor. P08173. CHO-K1 hM4/Gqi5, Fluo-8 calcium fluorescence, ACh EC20; 0% = ACh EC20, 100% = maximal ACh. activation, % at 3 µM. hit rate 0.4% among 360,000. AID 624126;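 active = activation above its plate's cutoff, the mean activation of sample wells plus 3 SD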
M4 antag: CHRM4 antagonism in calcium assay; P08173; CHO-hM4 cells, ACh EC80, Fluo-8 calcium fluorescence; inhibition, % at 3 µM; hit rate 0.73% among 360,000;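 active = inhibition above its plate's cutoff, the mean inhibition of sample wells plus 3 SD, cut at about 27% in these data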;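 note: 0% = acetylcholine EC80 with DMSO and 100% = DMSO without agonist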
CHRM4 agonist: CHRM4 agonism in calcium assay. P08173. CHO-K1 hM4/Gqi5, Fluo-8 calcium fluorescence; vehicle 0%, full acetylcholine response 100%. activation, % at 3 µM. hit rate 0.14% among 360,000. AID 624127;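 active = activation above the run mean over all test wells plus 3 SD, cut at about 32% in these data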;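 note: peak over basal fluorescence ratio per well then scaled between controls; 0% = DMSO wells and 100% = acetylcholine at EC100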
M5 PAM: positive allosteric modulators of human muscarinic M5 receptor; CHO-K1 hM5, Fluo-8 calcium, ACh EC20 PAM; 0% = ACh EC20, 100% = ACh EC100; hit rate 0.3% among 360,000; activation, % at 3 µM; P08912;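 active = activation above the run cutoff, the mean activation of all test compounds plus 3 SD, cut at about 18% in these data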
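Assay system: CHO-K1 hM5 cells / Incubation: Fluo-8 loading 80 min at 37 °C plus 30 min room temperature / Technique: Fluo-8 calcium dye fluorescence, kinetic read / Repeats: single replicate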
Active calls of the source: *.

SMILES	M5 ag	CHRM5 antagonist	M4 PAM	M4 antag	CHRM4 agonist	M5 PAM
CCOC(=O)C1=C[C@@H](C2CCCC2)N(S(=O)(=O)c2ccc([N+](=O)[O-])cc2)[C@H]1c1ccccc1	1.5	7.0	-17.6	38.6*	5.9	-9.7
Cc1c(C=O)c2ccccn2c1C(=O)c1ccccc1Cl	-2.6	15.0	-17.4	55.1*	0.4	-10.4
COc1cc(/C=C/C(=O)OCC(=O)N2CCCC2)cc(OC)c1OC	0.5	9.6	9.2	-22.8	1.8	-2.4
CCC(=O)OCCNc1cc(Sc2nc3ccccc3[nH]2)c2nonc2c1[N+](=O)[O-]	-2.2	21.6	-10.4	54.2*	2.5	-7.2
O=S(=O)(c1ccc(NC(=S)NCc2cccnc2)cc1)N1CCCCC1	1.9	18.4	-14.7	37.6*	31.8	-26.8
O=C(CCNC(=O)N1CC(=O)Nc2ccccc21)Nc1cccc(Cl)c1	-3.1	1.2	-3.9	-0.5	3.0	0.1
Cc1nc(Cl)sc1C(=O)Nc1cc(F)cc(F)c1	6.4	1.4	-4.7	3.8	8.4	1.0
OC(CCCN1CCCCC1)(c1ccccc1)c1ccc(C(F)(F)F)cc1 (stereo not given)	-11.7	13.5	-10.8	49.8*	5.2	-30.9
COC(=O)c1ccc(CN2CCN(C3CCCC3)C(CCO)C2)cc1 (stereo not given)	-10.0	-2.3	-21.2	76.7*	1.4	-7.9
Clc1ccccc1OCc1nnc(-c2ccccc2Br)o1	-3.4	1.1	-0.5	8.7	0.2	-2.1
C[C@@H]1CCCCO[C@H](CN(C)S(=O)(=O)c2cn(C)cn2)[C@H](C)CN([C@@H](C)CO)C(=O)c2cc(NC(=O)c3ccccc3)ccc2O1	0.7	9.0	3.1	0.0	0.4	1.0
Cc1cc(OCc2cc(C(=O)N3CCN(CC4CC4)CC3)no2)cc(C)c1Cl	-4.7	-3.2	-8.3	-6.3	5.7	-8.0
CCCn1nc(C(=O)Nc2cccc(S(=O)(=O)N3CCOCC3)c2)c2ccccc2c1=O	-1.5	9.0	-7.2	-5.1	9.5	-6.3
N#Cc1ccc2[nH]cc(C3c4cc(F)ccc4C=C(c4ccsc4)N3c3ccc(C#CCCO)cc3)c2c1 (stereo not given)	-5.2	4.3	-14.6	41.4*	2.5	-9.1
CCCCCCN1C[C@@H](O)[C@H](n2cc(C3CC3)nn2)C[C@@H]1c1ccc(Cl)cc1	0.3	6.9	8.8	-8.4	0.9	-1.9
COc1cc(/C=C2\SC(=Nc3ccccc3)N(CCc3c[nH]c4ccccc34)C2=O)ccc1OC(C)C(=O)O (stereo not given)	-2.9	3.1	5.7	-0.2	0.6	-1.3
O=S(=O)(Nc1cc(Cl)cc(Cl)c1)N1CCOCC1	-2.5	-2.9	2.4	4.0	2.2	-0.9
CCOC(=O)N1CCC(N2C(=O)c3ccc(C(=O)O)cc3C2=O)CC1	-3.3	-4.1	4.1	-3.3	0.8	21.1*
CC(C)S(=O)(=O)NC(=O)C1(C)CCN1C(=O)Cc1ccccc1 (stereo not given)	-0.7	28.8*	-1.1	1.2	0.6	-5.2
O=C(c1cccc(S(=O)(=O)N2CCOCC2)c1)N1CCN(C/C=C/c2ccccc2)CC1	-11.7	39.3*	-13.6	-4.6	4.7	-48.6
CCc1cc(CNC(=O)C2CCC(=O)N(CCc3ccc(OC)cc3)C2)on1 (stereo not given)	-3.8	28.2*	-0.4	6.8	1.2	-13.6
O=S(=O)(Nc1nc2ccccc2[nH]1)c1ccccc1	-6.9	7.8	-20.1	18.9	-0.1	-17.8
COc1ccc(C(O)(CCc2ccccc2)CCN2CCCCC2)cc1 (stereo not given)	-10.8	16.4	-13.6	0.7	1.5	-15.4
O=C(OCCN1C(=O)c2ccccc2C1=O)c1ccco1	-7.6	-7.0	-0.7	-8.7	1.5	18.9*
O=C(NC1CC1)c1cccc2c1C(=O)c1ccc(N3CCC(Cc4ccccc4)CC3)cc1S2(=O)=O	14.8	24.1	-9.6	27.4*	26.0	-15.5
SMILES	M5 ag	CHRM5 antagonist	M4 PAM	M4 antag	CHRM4 agonist	M5 PAM
CC1CCCN(CCOc2ccc(Br)cc2)C1 (stereo not given)	-3.2	3.8	12.2	-8.0	3.7	-0.7
CCN(CCn1cccn1)C(=O)CCc1nnc(CCCc2ccccc2)o1	-1.7	8.4	-2.8	7.2	1.5	-9.3
O=C(Nc1ccccc1C(F)(F)F)C(O)(c1ccccc1)C1CCCCC1 (stereo not given)	-3.1	10.2	9.5	-7.1	1.1	3.5
CC(Sc1ccccc1)C(=O)NNC(=O)c1csc(N2CCOCC2)n1 (stereo not given)	2.5	-1.6	7.1	-11.1	1.0	4.4
CN(C(=O)CSc1nc2ccc(Cl)cc2[nH]1)C1CCS(=O)(=O)C1 (stereo not given)	1.0	-3.7	6.9	4.0	0.1	22.8*
CCCC(=O)N1CCC1(C)C(=O)Nc1ccc2scnc2c1 (stereo not given)	1.0	6.7	2.2	5.8	0.6	-1.2
Cc1ccc2nc3n(c(=O)c2c1)-c1cc2ccccc2cc1C(=O)NC3CC(C)C (stereo not given)	1.0	-6.3	1.5	-2.4	0.1	4.4
COc1ccccc1N1CCN(S(=O)(=O)c2ccc3c(c2)oc(=O)n3C)CC1	-1.6	27.1*	1.0	1.7	1.6	-12.6
Cc1cc(Cl)cc(Cl)c1OCCN1CCCC1	-15.6	-19.2	-1.2	-14.9	1.8	23.8*
Cc1nc(-c2cccc(NC(=O)c3ccc(Br)o3)c2)cs1	-5.9	26.9*	-0.9	0.8	5.5	-11.6
CC(C)c1ccc(NC2CCCN(C(=O)CCN3CCCC3=O)C2)cc1 (stereo not given)	-1.1	0.9	-2.6	-2.4	1.0	3.6
O=C(CN1CCOCC1)Nc1ccccc1-c1ccccc1	-1.3	-5.8	5.5	13.5	1.3	-1.7
CC1(c2nnnn2Cc2ccccc2)CCC(=O)N1CC1CCCCC1 (stereo not given)	5.7	5.1	2.1	1.4	3.8	-0.9
Cn1nnnc1SCC(=O)N1c2ccccc2Sc2ccc(Cl)cc21	-11.9	9.5	-13.2	13.9	1.9	-13.0
CC(C)CN(C(=O)CSc1nc2ccccc2c(=O)[nH]1)c1c(N)n(CC(C)C)c(=O)[nH]c1=O	3.0	11.7	24.0*	-9.8	1.8	-4.0
O=C(O)C1C2CCC(O2)C1C(=O)Nc1ccc(F)cc1 (stereo not given)	-3.7	35.5*	8.5	0.1	2.9	-13.5
CC(C)(C)c1ccc(C(=O)NC(=S)NCc2cccnc2)cc1	-8.5	-2.3	-7.8	-16.7	2.5	-18.8
CC1CC(OC(=O)C(O)c2ccccc2)CC(C)(C)N1C (stereo not given)	-2.0	88.3*	-16.5	40.8*	-0.1	-19.2

From PubChem BioAssay
